Experimental data from ChEMBL document CHEMBL1126160, “Synthesis and structure-activity relationships of 7-diazabicycloalkylquinolones, including danofloxacin, a new quinolone antibacterial agent for veterinary medicine” (J Med Chem, 1992).
In brackets after ≈: the same amount, converted by molar mass.

Legend:
[1] = test system: Trueperella pyogenes; experiment: In vitro antibacterial activity against anaerobically grown Actinomyces pyogenes (14D002); format: functional
Summary of the method: (§1)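 Agar dilution MICs. Anaerobic strains were tested on tryptose agar with 5% bovine blood and incubated 48 h at 39 °C in an anaerobe chamber under N2/CO2/H2 (80:10:10).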

[2] = test system: Salmonella enterica; experiment: In vitro antibacterial activity against aerobically grown Salmonella choleraesuis (58B015); format: functional
[3] = test system: Bordetella bronchiseptica; experiment: In vitro antibacterial activity against aerobically grown Bordetella bronchiseptica (73A009); format: functional
Summary of the method: (§2)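 Agar dilution MICs. Aerobic strains were tested on brain heart infusion agar and incubated aerobically at 37 °C for 18–20 h.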

[4] = test system: Escherichia coli; experiment: The Escherichia coli DNA cleavage endpoint value which is the minimum amount of compound required (micro g/mL) to induce detectable cleavage of supercoiled pBR322 substrate to the linear form (gyrase); format: functional
Summary of the method: (§3)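 DNA gyrase A and B subunits were purified from E. coli overproducers. About 2 units of holoenzyme were incubated with pBR322 in Tris-HCl pH 7.5 containing MgCl2, spermidine, DTT, 0.2 mM ATP, BSA and tRNA. Drug was added as 2-fold serial dilutions, and reactions ran for 60 min at 25 °C. Reactions were stopped with SDS and proteinase K, then run on agarose and stained with ethidium. The endpoint was the lowest concentration giving detectable linear DNA.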

[5] = In vitro evaluation for antibacterial activity against anaerobically grown Treponema hyodysenteriae (94A007); format: functional; conditions: Brachyspira hyodysenteriae
[6] = test system: Actinobacillus pleuropneumoniae; experiment: In vitro antibacterial activity against anaerobically grown Actinobacillus pleuropneumoniae ([…]); format: functional; summary of the method: as §1
[7] = test system: Escherichia coli; experiment: In vitro antibacterial activity against aerobically grown Escherichia coli (51A538); format: functional; summary of the method: as §2
[8] = test system: Pasteurella multocida; experiment: In vitro antibacterial activity against aerobically grown Pasteurella multocida (59A006); format: functional; summary of the method: as §2
[9] = test system: Phocaeicola vulgatus; experiment: In vitro antibacterial activity against anaerobically grown Bacteroides vulgatus (78D029); format: functional; summary of the method: as §1
[10] = test system: Staphylococcus aureus; experiment: In vitro antibacterial activity against aerobically grown Staphylococcus aureus (54B004); format: functional; summary of the method: as §2
[11] = test system: Clostridium perfringens; experiment: microbe, parasite or virus in culture; format: functional
[12] = In vitro antibacterial activity against Aerobically grown Pasteurella haemolytica (59B018); format: functional; conditions: Mannheimia haemolytica; summary of the method: as §2
[13] = test system: Pasteurella multocida; experiment: In vitro antibacterial activity against Aerobically grown Pasteurella multocida (59A006); format: functional; summary of the method: as §2
[14] = test system: Pasteurella multocida; experiment: In vivo protective dose was evaluated against Pasteurella multocida (59A006) in mouse(sc); format: functional; conditions: read-out: PD50
Summary of the method: (§4)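 Female CF-1 mice (15 g), groups of 10, challenged ip with 0.5 mL bacterial suspension (P. multocida 59A006 or E. coli 51A266 at 3.0 × 10^8 cfu/mL; S. choleraesuis 58B010 at 8.5 × 10^2 cfu/mL). Drug given sc or po at 30 min, 4 h and 24 h after challenge; survival recorded at 96 h; PD50 by probit analysis.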

[15] = test system: Escherichia coli; experiment: In vivo protective dose was evaluated against Escherichia coli (51A266) in mouse(sc); format: functional; conditions: read-out: PD50; summary of the method: as §4
[16] = test system: Salmonella enterica; experiment: In vitro antibacterial activity against Aerobically grown Salmonella choleraesuis (58B015); format: functional
[17] = test system: Escherichia coli; experiment: Escherichia coli DNA cleavage endpoint value which is the minimum amount required (in micro g/mL) to induce detectable cleavage of supercoiled pBR322 substrate to linear form (gyrase); format: functional; conditions: read-out: MIC; summary of the method: as §3
[18] = test system: Actinobacillus pleuropneumoniae; experiment: Compound was evaluated for minimum against Actinobacillus pleuropneumoniae intramuscular dose administration; conditions: im, read-out: MED
[19] = test system: Actinobacillus pleuropneumoniae; experiment: Compound was evaluated for minimum effective dose against Actinobacillus pleuropneumonia peroral dose administration; format: functional; conditions: po, read-out: MED
Summary of the method: (§5)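 Calf and swine respiratory disease models. Calves received acetic acid intratracheally on the day before and on day 0, then an endotracheal challenge with P. haemolytica B280PA, about 5 × 10^8 cfu/mL. They were dosed im with a 2.5% or 5% solution in sterile water on days 0 and 1 (SID × 2). Pigs weighing 8.5–12.5 kg were challenged intranasally with A. pleuropneumoniae B316HM, 10^9 cfu/mL. They were dosed once within 1 h, either im (1% or 2.5% solution) or by gavage (0.5% solution). MED was the lowest dose giving significant reduction of lung pathology.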

[20] = test system: Mannheimia haemolytica; experiment: Compound was evaluated for minimum against Pasteurella haemolytica intramuscular dose administration; format: functional; conditions: im, read-out: MED; summary of the method: as §5
[21] = test system: Pasteurella multocida; experiment: In vivo protective dose was evaluated Pasteurella multocida (59A006) in mouse(sc); format: functional; conditions: read-out: PD50; summary of the method: as §4
[22] = test system: Pasteurella multocida; experiment: In vivo protective dose was evaluated Pasteurella multocida (59A006) in mouse(po); format: functional; conditions: read-out: PD50; summary of the method: as §4

Compound | MIC [1] [µg/mL] | MIC [2] [µg/mL] | MIC [3] [µg/mL] | MIC [5] [µg/mL] | MIC [6] [µg/mL] | MIC [7] [µg/mL] | MIC [8] [µg/mL] | MIC [9] [µg/mL] | MIC [10] [µg/mL] | MIC [11] [µg/mL] | MIC [12] [µg/mL] | ED50 [15] [mg/kg] | minimum concentration inducing gyrase-mediated DNA cleavage [17] [µg/mL] | also measured
CN1C[C@@H]2C[C@H]1CN2c1c(F)cc2c(=O)c(C(=O)O)cn(C3CC3)c2c1Cl | 0.39 (≈ 0.995 µM) | < 0.05 | 0.39 (≈ 0.995 µM) | 6.25 (≈ 16 µM) | < 0.05 | < 0.05 | < 0.05 | 0.78 (≈ 1.99 µM) | 0.1 (≈ 0.255 µM) | 0.2 (≈ 0.51 µM) | – | – | – | MIC [4]: 0.19 µg/mL (≈ 0.485 µM)
CCn1cc(C(=O)O)c(=O)c2cc(F)c(N3C[C@@H]4C[C@H]3CN4C)cc21 | > 3.13 | – | 1.56 (≈ 4.52 µM) | 1.56 (≈ 4.52 µM) | 0.78 (≈ 2.26 µM) | 0.2 (≈ 0.579 µM) | – | > 3.13 | 0.39 (≈ 1.13 µM) | 0.2 (≈ 0.579 µM) | 0.39 (≈ 1.13 µM) | 1.45 | 3.12 | MIC [13]: 0.1 µg/mL (≈ 0.29 µM); ED50 [14]: 1.35 mg/kg; MIC [16]: 0.39 µg/mL (≈ 1.13 µM)
CCn1cc(C(=O)O)c(=O)c2cc(F)c(N3C[C@H]4CC[C@@H](C3)N4C)cc21 | > 3.13 | 0.78 (≈ 2.17 µM) | > 1.56 | 3.13 (≈ 8.71 µM) | 0.78 (≈ 2.17 µM) | 0.78 (≈ 2.17 µM) | 0.2 (≈ 0.556 µM) | > 3.13 | 0.2 (≈ 0.556 µM) | 0.39 (≈ 1.09 µM) | 0.39 (≈ 1.09 µM) | 2.23 | 3.12 | minimal effective dose [18]: 0.6 mg/kg; minimal effective dose [19]: 5 mg/kg; minimal effective dose [20]: 1.2 mg/kg; ED50 [21]: 1.31 mg/kg; ED50 [22]: 2.21 mg/kg
